Test results reported in ChEMBL document CHEMBL1152757, “Stereoselective synthesis and biological evaluation of syn-1-amino-3-[18F]fluorocyclobutyl-1-carboxylic acid as a potential positron emission tomography brain tumor imaging agent” (Bioorg Med Chem, 2009).

Key:
Spleen [1] = assay: Biodistribution in spleen of rat 9L cells implanted Fischer rat at 15 to 30 uCi, iv after 60 mins by gamma-counter; type: ADME, organism-based; conditions: in vivo, 1 h
In short: (§1)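 Male Fischer 344 rats (125-175 g) implanted intracranially by stereotactic injection of 5 × 10^4 9L gliosarcoma cells. Used 10-12 days after implantation. Tracer given into the tail vein at 15-30 µCi in 0.1-0.3 mL sterile saline. Groups of 4 were sacrificed at 15, 30, 60 and 120 min. Tissues were weighed and gamma-counted against dose standards, and counts decay-corrected to %ID/g (mean ± SD). One-way ANOVA.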

[2] = Biodistribution in tumor of rat 9L cells implanted Fischer rat at 15 to 30 uCi, iv after 30 mins by gamma-counter; type: ADME, organism-based, Neoplasm; conditions: in vivo, 0.5 h; in short: as §1
Pancreas [3] = assay: Biodistribution in pancreas of rat 9L cells implanted Fischer rat at 15 to 30 uCi, iv after 15 mins by gamma-counter; type: ADME, organism-based; conditions: in vivo, 0.25 h; in short: as §1
Brain [4] = assay: Biodistribution in brain of rat 9L cells implanted Fischer rat at 15 to 30 uCi, iv after 60 mins by gamma-counter; type: ADME, organism-based; conditions: in vivo, 1 h; in short: as §1
Blood [5] = assay: Biodistribution in blood of rat 9L cells implanted Fischer rat at 15 to 30 uCi, iv after 60 mins by gamma-counter; type: ADME, organism-based; conditions: in vivo, 1 h; in short: as §1
Blood [6] = assay: Biodistribution in blood of rat 9L cells implanted Fischer rat at 15 to 30 uCi, iv after 30 mins by gamma-counter; type: ADME, organism-based; conditions: in vivo, 0.5 h; in short: as §1
Spleen [7] = assay: Biodistribution in spleen of rat 9L cells implanted Fischer rat at 15 to 30 uCi, iv after 120 mins by gamma-counter; type: ADME, organism-based; conditions: in vivo, 2 h; in short: as §1
Heart = assay: Biodistribution in heart of rat 9L cells implanted Fischer rat at 15 to 30 uCi, iv after 120 mins by gamma-counter; type: ADME, organism-based; conditions: in vivo, 2 h; in short: as §1
Muscle tissue [8] = assay: Biodistribution in muscle of rat 9L cells implanted Fischer rat at 15 to 30 uCi, iv after 30 mins by gamma-counter; type: ADME, organism-based; conditions: in vivo, 0.5 h; in short: as §1
Lung [9] = assay: Biodistribution in lung of rat 9L cells implanted Fischer rat at 15 to 30 uCi, iv after 30 mins by gamma-counter; type: ADME, organism-based; conditions: in vivo, 0.5 h; in short: as §1
Bone [10] = assay: Biodistribution in bone of rat 9L cells implanted Fischer rat at 15 to 30 uCi, iv after 30 mins by gamma-counter; type: ADME, organism-based, Bone element; conditions: in vivo, 0.5 h; in short: as §1
Muscle tissue [11] = assay: Biodistribution in muscle of rat 9L cells implanted Fischer rat at 15 to 30 uCi, iv after 15 mins by gamma-counter; type: ADME, organism-based; conditions: in vivo, 0.25 h; in short: as §1
Pancreas [12] = assay: Biodistribution in pancreas of rat 9L cells implanted Fischer rat at 15 to 30 uCi, iv after 60 mins by gamma-counter; type: ADME, organism-based; conditions: in vivo, 1 h; in short: as §1
Spleen [13] = assay: Biodistribution in spleen of rat 9L cells implanted Fischer rat at 15 to 30 uCi, iv after 30 mins by gamma-counter; type: ADME, organism-based; conditions: in vivo, 0.5 h; in short: as §1
Spleen [14] = assay: Biodistribution in spleen of rat 9L cells implanted Fischer rat at 15 to 30 uCi, iv after 15 mins by gamma-counter; type: ADME, organism-based; conditions: in vivo, 0.25 h; in short: as §1
Pancreas [15] = assay: Biodistribution in pancreas of rat 9L cells implanted Fischer rat at 15 to 30 uCi, iv after 30 mins by gamma-counter; type: ADME, organism-based; conditions: in vivo, 0.5 h; in short: as §1
[16] = Ratio of drug level from tumor to brain of rat 9L cells implanted Fischer rat at 15 to 30 uCi, iv after 60 mins by gamma-counter; type: ADME, organism-based; conditions: in vivo, 1 h
In short: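 Male Fischer 344 rats (125-175 g) received intracranial implants of 9L cells (5 × 10^4 cells) and were used 10-12 days later. Tracer was given by tail vein at 15-30 µCi in 0.1-0.3 mL sterile saline. Groups of 4 were killed at each time point. Tissues were weighed and gamma counted against dose standards with decay correction, giving %ID/g (mean). The ratio is tumor %ID/g over normal brain %ID/g.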

Lung [17] = assay: Biodistribution in lung of rat 9L cells implanted Fischer rat at 15 to 30 uCi, iv after 15 mins by gamma-counter; type: ADME, organism-based; conditions: in vivo, 0.25 h; in short: as §1
[18] = Biodistribution in tumor of rat 9L cells implanted Fischer rat at 15 to 30 uCi, iv after 120 mins by gamma-counter; type: ADME, organism-based, Neoplasm; conditions: in vivo, 2 h; in short: as §1
Bone [19] = assay: Biodistribution in bone of rat 9L cells implanted Fischer rat at 15 to 30 uCi, iv after 15 mins by gamma-counter; type: ADME, organism-based, Bone element; conditions: in vivo, 0.25 h; in short: as §1
Lung [20] = assay: Biodistribution in lung of rat 9L cells implanted Fischer rat at 15 to 30 uCi, iv after 120 mins by gamma-counter; type: ADME, organism-based; conditions: in vivo, 2 h; in short: as §1
Brain [21] = assay: Biodistribution in brain of rat 9L cells implanted Fischer rat at 15 to 30 uCi, iv after 30 mins by gamma-counter; type: ADME, organism-based; conditions: in vivo, 0.5 h; in short: as §1
Muscle tissue [22] = assay: Biodistribution in muscle of rat 9L cells implanted Fischer rat at 15 to 30 uCi, iv after 60 mins by gamma-counter; type: ADME, organism-based; conditions: in vivo, 1 h; in short: as §1
[23] = Biodistribution in testis of rat 9L cells implanted Fischer rat at 15 to 30 uCi, iv after 60 mins by gamma-counter; type: ADME, organism-based; conditions: in vivo, 1 h; in short: as §1
Liver = assay: Biodistribution in liver of rat 9L cells implanted Fischer rat at 15 to 30 uCi, iv after 120 mins by gamma-counter; type: ADME, organism-based; conditions: in vivo, 2 h; in short: as §1
Bone [24] = assay: Biodistribution in bone of rat 9L cells implanted Fischer rat at 15 to 30 uCi, iv after 60 mins by gamma-counter; type: ADME, organism-based, Bone element; conditions: in vivo, 1 h; in short: as §1

Drug uptake (Spleen [1]): 0.52 % ID/g | Drug uptake [2]: 2.1 % ID/g | Drug uptake (Pancreas [3]): 2.37 % ID/g | Drug uptake (Brain [4]): 0.2 % ID/g | Drug uptake (Blood [5]): 0.32 % ID/g | Drug uptake (Blood [6]): 0.37 % ID/g | Drug uptake (Spleen [7]): 0.4 % ID/g | Drug uptake (Heart): 0.3 % ID/g | Drug uptake (Muscle tissue [8]): 0.43 % ID/g | Drug uptake (Lung [9]): 0.57 % ID/g | Drug uptake (Bone [10]): 0.26 % ID/g | Drug uptake (Muscle tissue [11]): 0.35 % ID/g | Drug uptake (Pancreas [12]): 2.83 % ID/g | Drug uptake (Spleen [13]): 0.61 % ID/g | Drug uptake (Spleen [14]): 0.68 % ID/g | Drug uptake (Pancreas [15]): 3.36 % ID/g | Ratio [16]: 7.6 | Drug uptake (Lung [17]): 0.4 % ID/g | Drug uptake [18]: 1.93 % ID/g | Drug uptake (Bone [19]): 0.25 % ID/g | Drug uptake (Lung [20]): 0.48 % ID/g | Drug uptake (Brain [21]): 0.18 % ID/g | Drug uptake (Muscle tissue [22]): 0.42 % ID/g | Drug uptake [23]: 0.27 % ID/g | Drug uptake (Liver): 0.4 % ID/g | Drug uptake (Bone [24]): 0.28 % ID/g
SMILES: N[C@]1(C(=O)O)C[C@H]([18F])C1
